# Laboratory results as given in ChEMBL document CHEMBL3352487, “Synthesis, antibacterial activity, and biological evaluation of formyl hydroxyamino derivatives as novel potent peptide deformylase inhibitors against drug-resistant bacteria” (Eur J Med Chem, 2014).
# Legend:
# Escherichia coli [1] = assay: Antimicrobial activity against Escherichia coli isolate 1 after 24 hrs by broth microdilution method; format: functional; conditions: isolate 1, 24 h
# How it was run: (§1)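 Broth microdilution following NCCLS M7-A4; ATCC strains and clinical isolates from a provincial hospital.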
# Staphylococcus aureus [2] = assay: Antimicrobial activity against methicillin-susceptible Staphylococcus aureus after 24 hrs by broth microdilution method; format: functional; how it was run: as §1
# Staphylococcus aureus [3] = assay: Antimicrobial activity against methicillin-resistant Staphylococcus aureus after 24 hrs by broth microdilution method; format: functional
# How it was run: (§2)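 Broth microdilution following NCCLS M7-A4, using ATCC strains and clinical isolates from a provincial hospital.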
# Staphylococcus aureus [4] = assay: Antimicrobial activity against Staphylococcus aureus after 24 hrs by broth microdilution method; format: functional; how it was run: as §1
# Escherichia coli [5] = assay: Antimicrobial activity against Escherichia coli isolate 2 after 24 hrs by broth microdilution method; format: functional; conditions: isolate 2, 24 h; how it was run: as §1
# [6] = Solubility of the compound in artificial intestinal juice measured every 2 hrs for 12 hrs by HPLC analysis; format: physicochemical; conditions: simulated gi fluid
# [7] = Stability of the compound in artificial intestinal juice measured every 2 hrs for 12 hrs by HPLC analysis; format: physicochemical; conditions: simulated gi fluid
# [8] = Solubility of the compound in artificial gastric juice measured every 2 hrs for 12 hrs by HPLC analysis; format: ADME; conditions: simulated gi fluid
# [9] = test system: Staphylococcus epidermidis; assay: Antimicrobial activity against Staphylococcus epidermidis after 24 hrs by broth microdilution method; format: functional; how it was run: as §1
# [10] = Stability of the compound in artificial gastric juice measured every 2 hrs for 12 hrs by HPLC analysis; format: ADME; conditions: simulated gi fluid
# Streptococcus pyogenes [11] = assay: Antimicrobial activity against Streptococcus pyogenes 1307006P after 24 hrs by broth microdilution method; format: functional; how it was run: as §1
# Enterococcus faecium = assay: Antimicrobial activity against Enterococcus faecium X7501 after 24 hrs by broth microdilution method; format: functional; conditions: X7501, 24 h; how it was run: as §1
# Streptococcus pneumoniae [12] = assay: Antimicrobial activity against Streptococcus pneumoniae ERY2 after 24 hrs by broth microdilution method; format: functional; conditions: ERY2, 24 h; how it was run: as §1
# Haemophilus influenzae [13] = assay: Antimicrobial activity against Haemophilus influenzae H128 after 24 hrs by broth microdilution method; format: functional; conditions: H128, 24 h; how it was run: as §1
# Staphylococcus aureus [14] = assay: Antimicrobial activity against Staphylococcus aureus OXFORD after 24 hrs by broth microdilution method; format: functional; how it was run: as §2
# Streptococcus pyogenes [15] = assay: Antimicrobial activity against Streptococcus pyogenes 1308007P after 24 hrs by broth microdilution method; format: functional; how it was run: as §1
# Haemophilus influenzae [16] = assay: Antimicrobial activity against Haemophilus influenzae Q1 after 24 hrs by broth microdilution method; format: functional; conditions: Q1, 24 h; how it was run: as §1
# Staphylococcus aureus [17] = assay: Antimicrobial activity against Staphylococcus aureus WCUH29 after 24 hrs by broth microdilution method; format: functional; conditions: WCUH29, 24 h; how it was run: as §1
# Escherichia coli [18] = assay: Antimicrobial activity against Escherichia coli isolate 3 after 24 hrs by broth microdilution method; format: functional; conditions: isolate 3, 24 h; how it was run: as §1
# Enterococcus faecalis = assay: Antimicrobial activity against Enterococcus faecalis Isolate 1 after 24 hrs by broth microdilution method; format: functional; conditions: Isolate 1, 24 h; how it was run: as §1
# Streptococcus pneumoniae [19] = assay: Antimicrobial activity against Streptococcus pneumoniae 1629 after 24 hrs by broth microdilution method; format: functional; conditions: Streptococcus pneumoniae, 1629, 24 h; how it was run: as §1
# Streptococcus pneumoniae [20] = assay: Antimicrobial activity against Streptococcus pneumoniae N1387 after 24 hrs by broth microdilution method; format: functional; conditions: N1387, 24 h; how it was run: as §1
# Moraxella catarrhalis = assay: Antimicrobial activity against Moraxella catarrhalis 1502 after 24 hrs by broth microdilution method; format: functional; conditions: Moraxella catarrhalis, 1502, 24 h; how it was run: as §1
# Haemophilus influenzae [21] = assay: Antimicrobial activity against AcrA-deficient Haemophilus influenzae H128 after 24 hrs by broth microdilution method; format: functional; conditions: H128, 24 h; how it was run: as §1
# Staphylococcus aureus [22] = assay: Antimicrobial activity against Staphylococcus aureus isolate 934334 after 24 hrs by broth microdilution method; format: functional; conditions: isolate 934334, 24 h; how it was run: as §1
# Staphylococcus aureus [23] = assay: Antimicrobial activity against Staphylococcus aureus isolate NEQAS 4026 after 24 hrs by broth microdilution method; format: functional; conditions: isolate NEQAS 4026, 24 h; how it was run: as §1
# Staphylococcus aureus [24] = assay: Antimicrobial activity against Staphylococcus aureus isolate MN 1255 after 24 hrs by broth microdilution method; format: functional; conditions: isolate MN 1255, 24 h; how it was run: as §1
# Staphylococcus aureus [25] = assay: Antimicrobial activity against Staphylococcus aureus isolate RN1030 after 24 hrs by broth microdilution method; format: functional; conditions: isolate RN1030, 24 h; how it was run: as §2
# Staphylococcus aureus [26] = assay: Antimicrobial activity against Staphylococcus aureus isolate RN1024 after 24 hrs by broth microdilution method; format: functional; conditions: isolate RN1024, 24 h; how it was run: as §2
# Staphylococcus aureus [27] = assay: Antimicrobial activity against Staphylococcus aureus isolate RN4220 pmz1 after 24 hrs by broth microdilution method; format: functional; conditions: isolate RN4220 pmz1, 24 h; how it was run: as §2
# Staphylococcus aureus [28] = assay: Antimicrobial activity against Staphylococcus aureus isolate CL 939 after 24 hrs by broth microdilution method; format: functional; conditions: isolate CL 939, 24 h; how it was run: as §2
# Staphylococcus aureus [29] = assay: Antimicrobial activity against Staphylococcus aureus isolate CARTER 37 after 24 hrs by broth microdilution method; format: functional; conditions: isolate CARTER 37, 24 h; how it was run: as §2
# Staphylococcus aureus [30] = assay: Antimicrobial activity against Staphylococcus aureus isolate OGA833 after 24 hrs by broth microdilution method; format: functional; conditions: isolate OGA833, 24 h; how it was run: as §1
# Staphylococcus aureus [31] = assay: Antimicrobial activity against Staphylococcus aureus isolate RUSSELL after 24 hrs by broth microdilution method; format: functional; how it was run: as §2
# Staphylococcus aureus [32] = assay: Antimicrobial activity against Staphylococcus aureus isolate CL 938 after 24 hrs by broth microdilution method; format: functional; conditions: isolate CL 938, 24 h; how it was run: as §1
# Staphylococcus aureus [33] = assay: Antimicrobial activity against Staphylococcus aureus isolate 934335 after 24 hrs by broth microdilution method; format: functional; conditions: isolate 934335, 24 h; how it was run: as §1
# Staphylococcus aureus [34] = assay: Antimicrobial activity against Staphylococcus aureus isolate 929035 after 24 hrs by broth microdilution method; format: functional; conditions: isolate 929035, 24 h; how it was run: as §1
# Staphylococcus aureus [35] = assay: Antimicrobial activity against Staphylococcus aureus isolate NEQAS 4158 after 24 hrs by broth microdilution method; format: functional; conditions: isolate NEQAS 4158, 24 h; how it was run: as §1
# Staphylococcus aureus [36] = assay: Antimicrobial activity against Staphylococcus aureus isolate 929003 after 24 hrs by broth microdilution method; format: functional; conditions: isolate 929003, 24 h; how it was run: as §1
# Staphylococcus aureus [37] = assay: Antimicrobial activity against Staphylococcus aureus isolate 934387 after 24 hrs by broth microdilution method; format: functional; conditions: isolate 934387, 24 h; how it was run: as §2
# Staphylococcus aureus [38] = assay: Antimicrobial activity against Staphylococcus aureus ATCC 29213 after 24 hrs by broth microdilution method; format: functional; conditions: ATCC 29213, 24 h; how it was run: as §1
# Staphylococcus aureus [39] = assay: Antimicrobial activity against Staphylococcus aureus isolate Ealing 32 after 24 hrs by broth microdilution method; format: functional; conditions: isolate Ealing 32, 24 h; how it was run: as §1
# Staphylococcus aureus [40] = assay: Antimicrobial activity against Staphylococcus aureus isolate 934324 after 24 hrs by broth microdilution method; format: functional; conditions: isolate 934324, 24 h; how it was run: as §1
# Staphylococcus aureus [41] = assay: Antimicrobial activity against Staphylococcus aureus isolate Ealing 23 after 24 hrs by broth microdilution method; format: functional; conditions: isolate Ealing 23, 24 h; how it was run: as §2
# Staphylococcus aureus [42] = assay: Antimicrobial activity against Staphylococcus aureus isolate 306 after 24 hrs by broth microdilution method; format: functional; conditions: isolate 306, 24 h; how it was run: as §1
# Staphylococcus aureus [43] = assay: Antimicrobial activity against Staphylococcus aureus isolate CL 1033 after 24 hrs by broth microdilution method; format: functional; conditions: isolate CL 1033, 24 h; how it was run: as §1
# Staphylococcus aureus [44] = assay: Antimicrobial activity against Staphylococcus aureus isolate Smith ATCC 13709 after 24 hrs by broth microdilution method; format: functional; conditions: isolate Smith ATCC 13709, 24 h; how it was run: as §2
# Staphylococcus aureus [45] = assay: Antimicrobial activity against Staphylococcus aureus isolate MILES HALL after 24 hrs by broth microdilution method; format: functional; how it was run: as §2
# Staphylococcus aureus [46] = assay: Antimicrobial activity against Staphylococcus aureus isolate F89 after 24 hrs by broth microdilution method; format: functional; conditions: isolate F89, 24 h; how it was run: as §1
structure (smiles),measurement,setting,value
CCCC[C@H](CN(O)C=O)C(=O)N1CC=C[C@H]1C(=O)Nc1ccc(F)cn1,MIC,Escherichia coli [1],> 64 µg/mL
same,MIC,Staphylococcus aureus [2],1 µg/mL
same,MIC,Staphylococcus aureus [3],0.25 µg/mL
same,MIC,Staphylococcus aureus [4],0.5 µg/mL
same,MIC,Escherichia coli [5],64 µg/mL
same,solubility,[6],soluble
same,Stability,[7],Stable
same,solubility,[8],soluble
same,MIC,[9],0.5 µg/mL
same,Stability,[10],Stable
O=CN(O)C[C@@H](CC1CCCC1)C(=O)N1CC=C[C@H]1C(=O)Nc1ccccc1,MIC,Streptococcus pyogenes [11],0.25 µg/mL
same,MIC,Escherichia coli [1],32 µg/mL
same,MIC,Staphylococcus aureus [2],4 µg/mL
same,MIC,Staphylococcus aureus [3],1 µg/mL
same,MIC,Enterococcus faecium,1 µg/mL
same,MIC,Streptococcus pneumoniae [12],1 µg/mL
same,MIC,Haemophilus influenzae [13],2 µg/mL
same,MIC,Staphylococcus aureus [14],1 µg/mL
same,MIC,Streptococcus pyogenes [15],0.5 µg/mL
same,MIC,Haemophilus influenzae [16],2 µg/mL
same,MIC,Staphylococcus aureus [4],4 µg/mL
same,MIC,Staphylococcus aureus [17],0.125 µg/mL
same,MIC,Escherichia coli [18],64 µg/mL
same,MIC,Escherichia coli [5],32 µg/mL
same,MIC,Enterococcus faecalis,> 64 µg/mL
same,MIC,Streptococcus pneumoniae [19],2 µg/mL
same,MIC,Streptococcus pneumoniae [20],0.5 µg/mL
same,MIC,Moraxella catarrhalis,≤ 0.06 µg/mL
same,MIC,Haemophilus influenzae [21],≤ 0.06 µg/mL
same,MIC,[9],0.5 µg/mL
C/C(=C\C(=O)OCCCCCCCCC(=O)O)C[C@@H]1OC[C@H](C[C@@H]2O[C@H]2[C@@H](C)[C@H](C)O)[C@@H](O)[C@H]1O [MUPIROCIN],MIC,Staphylococcus aureus [22],0.25 µg/mL
same,MIC,Staphylococcus aureus [23],> 16 µg/mL
same,MIC,Staphylococcus aureus [24],0.25 µg/mL
same,MIC,Staphylococcus aureus [25],0.25 µg/mL
same,MIC,Staphylococcus aureus [26],0.25 µg/mL
same,MIC,Staphylococcus aureus [27],> 16 µg/mL
same,MIC,Staphylococcus aureus [28],0.25 µg/mL
same,MIC,Staphylococcus aureus [29],> 16 µg/mL
same,MIC,Staphylococcus aureus [30],> 16 µg/mL
same,MIC,Staphylococcus aureus [31],0.25 µg/mL
same,MIC,Staphylococcus aureus [32],0.25 µg/mL
same,MIC,Staphylococcus aureus [33],0.25 µg/mL
same,MIC,Staphylococcus aureus [34],0.25 µg/mL
same,MIC,Staphylococcus aureus [35],0.25 µg/mL
same,MIC,Staphylococcus aureus [36],0.25 µg/mL
same,MIC,Staphylococcus aureus [37],0.25 µg/mL
same,MIC,Staphylococcus aureus [38],0.25 µg/mL
same,MIC,Staphylococcus aureus [39],> 16 µg/mL
same,MIC,Staphylococcus aureus [40],0.25 µg/mL
same,MIC,Staphylococcus aureus [41],> 16 µg/mL
same,MIC,Staphylococcus aureus [42],> 16 µg/mL
same,MIC,Staphylococcus aureus [43],0.25 µg/mL
same,MIC,Staphylococcus aureus [44],0.06 µg/mL
same,MIC,Staphylococcus aureus [45],> 16 µg/mL
same,MIC,Staphylococcus aureus [46],> 16 µg/mL
O=CN(O)C[C@@H](CC1CCCC1)C(=O)N1CC=C[C@H]1C(=O)Nc1ccc(F)cc1,MIC,Streptococcus pyogenes [11],0.25 µg/mL
same,MIC,Escherichia coli [1],32 µg/mL
same,MIC,Staphylococcus aureus [2],0.5 µg/mL
same,MIC,Staphylococcus aureus [3],0.25 µg/mL
same,MIC,Enterococcus faecium,1 µg/mL
same,MIC,Streptococcus pneumoniae [12],1 µg/mL
same,MIC,Haemophilus influenzae [13],2 µg/mL
same,MIC,Staphylococcus aureus [14],1 µg/mL
same,MIC,Streptococcus pyogenes [15],0.25 µg/mL
same,MIC,Haemophilus influenzae [16],2 µg/mL
same,MIC,Staphylococcus aureus [4],0.25 µg/mL
same,MIC,Staphylococcus aureus [17],0.125 µg/mL
same,MIC,Escherichia coli [18],32 µg/mL
same,MIC,Escherichia coli [5],64 µg/mL
same,MIC,Enterococcus faecalis,2 µg/mL
same,MIC,Streptococcus pneumoniae [19],1 µg/mL
same,MIC,Streptococcus pneumoniae [20],0.5 µg/mL
same,MIC,Moraxella catarrhalis,≤ 0.06 µg/mL
same,MIC,Haemophilus influenzae [21],≤ 0.06 µg/mL
same,MIC,[9],1 µg/mL
